Measured values reported in ChEMBL document CHEMBL6071151, “Discovery of Inhibitors Targeting Protein-Protein Interaction between Bacterial RNA Polymerase and NusG as Novel Antimicrobials” (J Med Chem, 2024).

How the values were obtained:
Format in all cases: functional
[1] = test system: Enterobacter cloacae; test: Antimicrobial activity against Enterobacter cloacae ATCC 13047 assessed as reduction in microbial growth measured after 20 hrs by CLSI based broth microdilution method
Method in brief: (§1)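 Broth microdilution per CLSI in cation-adjusted Mueller-Hinton broth. Two-fold serial dilutions from 256 to 0.25 μg/mL, inoculum about 5 × 10⁵ CFU/mL. Read after 20 h at 37 °C. MIC is the lowest concentration with no visible growth. Run in duplicate.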

[2] = test system: Staphylococcus saprophyticus; test: Antimicrobial activity against Staphylococcus saprophyticus ATCC 15305 assessed as reduction in microbial growth measured after 20 hrs by CLSI based broth microdilution method
[3] = test system: Enterococcus faecalis; test: Antimicrobial activity against Enterococcus faecalis ATCC 19433 assessed as reduction in microbial growth measured after 20 hrs by CLSI based broth microdilution method; method in brief: as §1
[4] = test system: Streptococcus pneumoniae; test: Antimicrobial activity against Streptococcus pneumoniae clinical isolate CUHK-X01 assessed as reduction in microbial growth measured after 20 hrs by CLSI based broth microdilution method
[5] = test system: Klebsiella pneumoniae; test: Antimicrobial activity against Klebsiella pneumoniae ATCC 700603 assessed as reduction in microbial growth measured after 20 hrs by CLSI based broth microdilution method; method in brief: as §1
[6] = test system: Streptococcus pneumoniae; test: Antimicrobial activity against Streptococcus pneumoniae ATCC 49619 assessed as reduction in microbial growth measured after 20 hrs by CLSI based broth microdilution method
[7] = test system: Streptococcus agalactiae; test: Antimicrobial activity against Streptococcus agalactiae ATCC 12386 assessed as reduction in microbial growth measured after 20 hrs by CLSI based broth microdilution method
[8] = test system: Streptococcus pneumoniae; test: Antimicrobial activity against Streptococcus pneumoniae clinical isolate CUHK-X03 assessed as reduction in microbial growth measured after 20 hrs by CLSI based broth microdilution method
[9] = test system: Staphylococcus aureus; test: Antimicrobial activity against Staphylococcus aureus ATCC 29213 assessed as reduction in microbial growth measured after 20 hrs by CLSI based broth microdilution method; method in brief: as §1
[10] = test system: Escherichia coli; test: Antimicrobial activity against Escherichia coli ATCC 25922 assessed as reduction in microbial growth measured after 20 hrs by CLSI based broth microdilution method; method in brief: as §1
[11] = test system: Streptococcus pneumoniae; test: Antimicrobial activity against Streptococcus pneumoniae NP112 (NR-19213) assessed as reduction in microbial growth measured after 20 hrs by CLSI based broth microdilution method
[12] = test system: Pseudomonas aeruginosa; test: Antimicrobial activity against Pseudomonas aeruginosa ATCC 27853 assessed as reduction in microbial growth measured after 20 hrs by CLSI based broth microdilution method; method in brief: as §1
[13] = test system: Streptococcus pneumoniae; test: Antimicrobial activity against Streptococcus pneumoniae TCH8431 (HM-145) assessed as reduction in microbial growth measured after 20 hrs by CLSI based broth microdilution method
[14] = test system: Staphylococcus epidermidis; test: Antimicrobial activity against Staphylococcus epidermidis ATCC 12228 assessed as reduction in microbial growth measured after 20 hrs by CLSI based broth microdilution method
[15] = test system: Streptococcus pneumoniae; test: Antimicrobial activity against Streptococcus pneumoniae clinical isolate CUHK-X04 assessed as reduction in microbial growth measured after 20 hrs by CLSI based broth microdilution method
[16] = test system: Acinetobacter baumannii; test: Antimicrobial activity against Acinetobacter baumannii ATCC 19606 assessed as reduction in microbial growth measured after 20 hrs by CLSI based broth microdilution method; method in brief: as §1
[17] = test system: Streptococcus pneumoniae; test: Antimicrobial activity against Streptococcus pneumoniae clinical isolate CUHK-X02 assessed as reduction in microbial growth measured after 20 hrs by CLSI based broth microdilution method
[18] = test system: Streptococcus pyogenes; test: Antimicrobial activity against Streptococcus pyogenes ATCC 19615 assessed as reduction in microbial growth measured after 20 hrs by CLSI based broth microdilution method
[19] = test system: Staphylococcus aureus; test: Antimicrobial activity against Staphylococcus aureus ATCC 25923 assessed as reduction in microbial growth measured after 20 hrs by CLSI based broth microdilution method; method in brief: as §1

| SMILES | MIC [1] [µg/mL] | MIC [2] [µg/mL] | MIC [3] [µg/mL] | MIC [4] [µg/mL] | MIC [5] [µg/mL] | MIC [6] [µg/mL] | MIC [7] [µg/mL] | MIC [8] [µg/mL] | MIC [9] [µg/mL] | MIC [10] [µg/mL] | MIC [11] [µg/mL] | MIC [12] [µg/mL] | MIC [13] [µg/mL] | MIC [14] [µg/mL] | MIC [15] [µg/mL] | MIC [16] [µg/mL] | MIC [17] [µg/mL] | MIC [18] [µg/mL] | MIC [19] [µg/mL] |
| --- | --- | --- | --- | --- | --- | --- | --- | --- | --- | --- | --- | --- | --- | --- | --- | --- | --- | --- | --- |
| OC(CNCCNc1nccc(C(F)(F)F)n1)COc1ccc(C(F)(F)F)cc1 (centres undefined) | > 256 | – | 64 | – | > 256 | 32 | – | – | 64 | > 256 | – | > 256 | – | – | – | 128 | – | – | 64 |
| O=[N+]([O-])c1ccc(OCC(O)CNCCNc2cc(C(F)(F)F)ccn2)cc1 (centres undefined) | 256 | – | 128 | – | > 256 | 64 | – | – | 128 | > 256 | – | > 256 | – | – | – | > 256 | – | – | 128 |
| O=[N+]([O-])c1ccc(OCC(O)CNCCNc2ccc(F)cn2)cc1 (centres undefined) | > 256 | – | > 256 | – | > 256 | > 256 | – | – | > 256 | > 256 | – | > 256 | – | – | – | > 256 | – | – | > 256 |
| O=[N+]([O-])c1ccc(OCC(O)CNCCNc2ncccc2C(F)(F)F)cc1 (centres undefined) | > 256 | – | 256 | – | > 256 | 64 | – | – | 128 | > 256 | – | > 256 | – | – | – | > 256 | – | – | 128 |
| OC(CNCCNc1ccc(C(F)(F)F)cn1)COCc1ccccc1 (centres undefined) | 256 | – | 256 | – | > 256 | 128 | – | – | 128 | 256 | – | > 256 | – | – | – | 256 | – | – | 256 |
| O=[N+]([O-])c1ccc(OCC(O)CNCCNc2ncc(C(F)(F)F)cn2)cc1 (centres undefined) | > 256 | – | > 256 | – | > 256 | 128 | – | – | 256 | > 256 | – | > 256 | – | – | – | > 256 | – | – | 256 |

These reach a lower MIC [1]. Values come first.

| MIC [1] [µg/mL] | MIC [2] [µg/mL] | MIC [3] [µg/mL] | MIC [4] [µg/mL] | MIC [5] [µg/mL] | MIC [6] [µg/mL] | MIC [7] [µg/mL] | MIC [8] [µg/mL] | MIC [9] [µg/mL] | MIC [10] [µg/mL] | MIC [11] [µg/mL] | MIC [12] [µg/mL] | MIC [13] [µg/mL] | MIC [14] [µg/mL] | MIC [15] [µg/mL] | MIC [16] [µg/mL] | MIC [17] [µg/mL] | MIC [18] [µg/mL] | MIC [19] [µg/mL] | SMILES |
| --- | --- | --- | --- | --- | --- | --- | --- | --- | --- | --- | --- | --- | --- | --- | --- | --- | --- | --- | --- |
| 128 | – | 32 | – | > 256 | 16 | – | – | 32 | 128 | – | > 256 | – | – | – | 64 | – | – | 32 | OC(CNCCNc1ccc(C(F)(F)F)cn1)COCc1ccc(C(F)(F)F)cc1 (centres undefined) |
| 128 | – | 64 | – | > 256 | 32 | – | – | 64 | 64 | – | > 256 | – | – | – | 64 | – | – | 64 | O=S(=O)(NCCNCC(O)COc1ccc(C(F)(F)F)cc1)c1ccccc1C(F)(F)F (centres undefined) |
| 128 | – | 128 | – | 256 | 64 | – | – | 64 | 128 | – | > 256 | – | – | – | 128 | – | – | 128 | O=[N+]([O-])c1ccc(NCCNCC(O)COCc2ccc(C(F)(F)F)cc2)nc1 (centres undefined) |
| 128 | – | 8 | – | > 256 | 4 | – | – | 8 | 16 | – | > 256 | – | – | – | 32 | – | – | 16 | OC(CNCCSc1ccccc1C(F)(F)F)COc1ccc(C(F)(F)F)cc1 (centres undefined) |
| 32 | 8 | 16 | 16 | > 256 | 8 | 8 | 8 | 16 | 16 | 16 | > 256 | 8 | 8 | 8 | 16 | 16 | 8 | 16 | OC(CNCCOc1ccccc1C(F)(F)F)COc1ccc(C(F)(F)F)cc1 (centres undefined) |
